Test results from ChEMBL document CHEMBL3779767, “Identification of potent and selective MTH1 inhibitors” (Bioorg Med Chem Lett, 2016).
Activity calls are given as the source filed them. The rule behind the calls is not given here.

Tests used:
[1] = target: Glycogen synthase kinase-3 beta (Homo sapiens) (UniProt P49841); assay: Inhibition of partial length human GSK3beta expressed in mammalian system at 1 uM
How it was run: (§1)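 Single-point screen within a 97-kinase profiling panel, with the test compound at 1 µM.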

[2] = target: Activin receptor type-1B (Homo sapiens) (UniProt P36896); assay: Inhibition of partial length human ACVR1B expressed in bacterial system at 1 uM; how it was run: as §1
Activin receptor type-1B (Homo sapiens), sequence (P36896 whole entry): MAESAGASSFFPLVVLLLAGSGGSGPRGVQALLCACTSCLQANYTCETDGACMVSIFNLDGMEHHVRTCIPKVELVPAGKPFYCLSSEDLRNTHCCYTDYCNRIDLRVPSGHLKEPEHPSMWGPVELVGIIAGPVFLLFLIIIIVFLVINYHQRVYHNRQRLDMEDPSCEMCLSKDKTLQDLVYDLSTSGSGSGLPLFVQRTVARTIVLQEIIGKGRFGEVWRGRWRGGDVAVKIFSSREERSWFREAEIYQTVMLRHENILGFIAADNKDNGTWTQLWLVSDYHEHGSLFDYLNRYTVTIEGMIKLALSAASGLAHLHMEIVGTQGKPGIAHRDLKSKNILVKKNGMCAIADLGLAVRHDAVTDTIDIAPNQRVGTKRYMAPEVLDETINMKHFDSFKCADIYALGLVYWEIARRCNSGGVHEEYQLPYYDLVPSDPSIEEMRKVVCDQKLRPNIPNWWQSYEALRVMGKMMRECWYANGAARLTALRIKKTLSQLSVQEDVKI

[3] = target: Tyrosine-protein kinase ABL1 (Homo sapiens) (UniProt P00519); assay: Inhibition of partial length human ABL1 phosphorylation expressed in mammalian system at 1 uM; how it was run: as §1
SAOS-2 [4] = assay: Antiproliferative activity against human Saos2 cells assessed as change in phenotypic response measured after prolonged treatment; format: functional, cell-based
SW480 = assay: Antiproliferative activity against human SW480 cells assessed as change in phenotypic response up to 50 uM; format: functional, cell-based
[5] = target: Cyclin-dependent kinase 9 (Homo sapiens) (UniProt P50750); assay: Inhibition of partial length human CDK9 expressed in bacterial system at 1 uM; how it was run: as §1
[6] = target: Protein kinase C epsilon type (Homo sapiens) (UniProt Q02156); assay: Inhibition of partial length human PRKCE expressed in mammalian system at 1 uM
How it was run: (§2)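 Single-concentration screen across a panel of 97 kinases, with the test compound at 1 uM.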

MDA-MB-231 = assay: Antiproliferative activity against human MDA-MB-231 cells assessed as change in phenotypic response up to 50 uM; format: functional, cell-based
[7] = target: MAP/microtubule affinity-regulating kinase 3 (Homo sapiens) (UniProt P27448); assay: Inhibition of partial length human MARK3 expressed in bacterial system at 1 uM; how it was run: as §1
[8] = Efflux ratio of permeability in MDCK cells; format: ADME, cell-based, Canis lupus familiaris; details: dog
How it was run: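 Permeability measured across a confluent MDCK cell monolayer, with the efflux ratio reported alongside the permeability value.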

[9] = target: Mitogen-activated protein kinase 11 (Homo sapiens) (UniProt Q15759); assay: Inhibition of partial length human p38beta expressed in bacterial system at 1 uM; how it was run: as §2
[10] = target: Tyrosine-protein kinase ZAP-70 (Homo sapiens) (UniProt P43403); assay: Inhibition of partial length human ZAP70 expressed in mammalian system at 1 uM; how it was run: as §2
[11] = target: Epidermal growth factor receptor (Homo sapiens) (UniProt P00533); assay: Inhibition of partial length human EGFR expressed in bacterial system at 1 uM; how it was run: as §1
[12] = target: Serine/threonine-protein kinase B-raf (Homo sapiens) (UniProt P15056); assay: Inhibition of partial length human BRAF expressed in mammalian system at 1 uM; how it was run: as §1
[13] = target: Serine/threonine-protein kinase PLK4 (Homo sapiens) (UniProt O00444); assay: Inhibition of partial length human PLK4 expressed in mammalian system at 1 uM; how it was run: as §2
[14] = Permeability across MDCK cells; format: ADME, cell-based, Canis lupus familiaris; details: dog, read-out: permeability
How it was run: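 Measured across a confluent MDCK cell monolayer; apparent permeability is reported together with the efflux ratio.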

U2OS [15] = assay: Antiproliferative activity against human U2OS cells assessed as change in phenotypic response measured after prolonged treatment; format: functional, cell-based
[16] = target: Tyrosine-protein kinase JAK3 (Homo sapiens) (UniProt P52333); assay: Inhibition of partial length human JAK3 JH1 catalytic domain expressed in mammalian system at 1 uM; how it was run: as §1
MRC5 = assay: Cytotoxicity against human MRC5 cells assessed as change in phenotypic response up to 50 uM; format: cell-based
[17] = target: Serine/threonine-protein kinase RIO2 (Homo sapiens) (UniProt Q9BVS4); assay: Inhibition of partial length human RIOK2 expressed in mammalian system at 1 uM; how it was run: as §2
Serine/threonine-protein kinase RIO2 (Homo sapiens), sequence (Q9BVS4 whole entry, looked up): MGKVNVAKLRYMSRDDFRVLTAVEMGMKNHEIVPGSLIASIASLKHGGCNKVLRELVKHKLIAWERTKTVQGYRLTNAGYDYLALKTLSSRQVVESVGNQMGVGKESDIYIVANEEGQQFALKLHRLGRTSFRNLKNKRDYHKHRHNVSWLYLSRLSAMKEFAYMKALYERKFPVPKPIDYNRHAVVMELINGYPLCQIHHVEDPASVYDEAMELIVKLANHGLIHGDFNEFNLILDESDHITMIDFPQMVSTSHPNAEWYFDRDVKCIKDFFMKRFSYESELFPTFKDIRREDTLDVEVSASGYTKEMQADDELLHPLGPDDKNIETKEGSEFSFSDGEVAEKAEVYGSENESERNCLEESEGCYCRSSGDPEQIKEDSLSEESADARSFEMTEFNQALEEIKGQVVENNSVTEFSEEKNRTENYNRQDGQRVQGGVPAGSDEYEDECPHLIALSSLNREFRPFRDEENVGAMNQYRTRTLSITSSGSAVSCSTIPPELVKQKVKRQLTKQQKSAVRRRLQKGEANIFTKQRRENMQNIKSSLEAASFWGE

[18] = test system: Tyrosine-protein kinase ABL1 (Homo sapiens), P00519 [T315I]; assay: Inhibition of partial length human ABL1 T315I mutant phosphorylation expressed in mammalian system at 1 uM; how it was run: as §1
[19] = target: 3-phosphoinositide-dependent protein kinase 1 (Homo sapiens) (UniProt O15530); assay: Inhibition of partial length human PDPK1 expressed in bacterial system at 1 uM; how it was run: as §2
3-phosphoinositide-dependent protein kinase 1 (Homo sapiens), sequence (O15530 whole entry): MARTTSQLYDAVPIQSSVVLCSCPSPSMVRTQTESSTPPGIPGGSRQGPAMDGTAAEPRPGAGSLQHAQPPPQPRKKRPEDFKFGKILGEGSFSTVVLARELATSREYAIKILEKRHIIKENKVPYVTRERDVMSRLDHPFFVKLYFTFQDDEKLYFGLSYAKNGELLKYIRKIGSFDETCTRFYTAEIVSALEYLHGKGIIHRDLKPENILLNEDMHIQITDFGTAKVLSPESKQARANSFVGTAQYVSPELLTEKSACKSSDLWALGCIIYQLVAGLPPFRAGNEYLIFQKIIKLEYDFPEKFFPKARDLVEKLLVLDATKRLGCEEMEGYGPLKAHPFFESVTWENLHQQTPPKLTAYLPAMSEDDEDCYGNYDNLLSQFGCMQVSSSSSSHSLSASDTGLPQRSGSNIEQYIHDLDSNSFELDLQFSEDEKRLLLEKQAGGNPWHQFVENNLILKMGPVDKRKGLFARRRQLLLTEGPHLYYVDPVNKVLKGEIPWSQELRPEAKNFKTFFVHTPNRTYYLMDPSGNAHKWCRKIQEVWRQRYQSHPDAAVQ

[20] = target: Serine/threonine-protein kinase pim-1 (Homo sapiens) (UniProt P11309); assay: Inhibition of partial length human PIM1 expressed in bacterial system at 1 uM; how it was run: as §2
Serine/threonine-protein kinase pim-1 (Homo sapiens), sequence (P11309 whole entry, looked up): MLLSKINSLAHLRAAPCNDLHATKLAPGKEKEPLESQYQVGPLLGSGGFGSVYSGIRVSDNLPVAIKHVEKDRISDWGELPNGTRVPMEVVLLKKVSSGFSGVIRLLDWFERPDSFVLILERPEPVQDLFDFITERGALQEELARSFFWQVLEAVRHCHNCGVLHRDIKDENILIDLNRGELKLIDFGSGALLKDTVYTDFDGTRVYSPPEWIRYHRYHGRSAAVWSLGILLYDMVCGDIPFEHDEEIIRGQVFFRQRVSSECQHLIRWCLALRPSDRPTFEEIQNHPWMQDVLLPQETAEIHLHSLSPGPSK

[21] = target: RAC-alpha serine/threonine-protein kinase (Homo sapiens) (UniProt P31749); assay: Inhibition of partial length human AKT1 expressed in bacterial system at 1 uM; how it was run: as §1
[22] = target: High affinity nerve growth factor receptor (Homo sapiens) (UniProt P04629); assay: Inhibition of partial length human TRKA expressed in mammalian system at 1 uM; how it was run: as §2
High affinity nerve growth factor receptor (Homo sapiens), sequence (P04629 33-796 limits assumed): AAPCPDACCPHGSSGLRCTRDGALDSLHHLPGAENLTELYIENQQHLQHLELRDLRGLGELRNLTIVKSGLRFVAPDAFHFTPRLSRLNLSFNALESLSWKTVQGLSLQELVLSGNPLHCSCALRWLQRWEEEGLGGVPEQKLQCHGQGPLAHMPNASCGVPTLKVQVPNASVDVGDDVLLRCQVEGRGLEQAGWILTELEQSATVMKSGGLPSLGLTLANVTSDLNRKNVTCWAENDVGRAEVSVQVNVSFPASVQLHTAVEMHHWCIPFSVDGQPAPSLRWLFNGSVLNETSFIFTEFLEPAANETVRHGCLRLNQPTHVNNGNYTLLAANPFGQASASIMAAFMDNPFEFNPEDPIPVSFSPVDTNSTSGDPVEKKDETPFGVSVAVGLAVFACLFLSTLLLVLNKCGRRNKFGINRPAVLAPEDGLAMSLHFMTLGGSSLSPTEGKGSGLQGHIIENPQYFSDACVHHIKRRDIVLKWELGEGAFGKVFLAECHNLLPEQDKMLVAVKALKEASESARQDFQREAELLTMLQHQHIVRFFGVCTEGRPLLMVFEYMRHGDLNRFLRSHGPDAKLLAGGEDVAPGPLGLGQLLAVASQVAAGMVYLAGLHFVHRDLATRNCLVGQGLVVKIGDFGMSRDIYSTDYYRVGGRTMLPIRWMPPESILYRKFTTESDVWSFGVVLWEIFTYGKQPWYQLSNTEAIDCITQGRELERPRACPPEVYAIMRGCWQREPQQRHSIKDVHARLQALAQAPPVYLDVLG

U2OS [23] = assay: Antiproliferative activity against human U2OS cells assessed as change in phenotypic response up to 50 uM; format: functional, cell-based
[24] = target: Proto-oncogene tyrosine-protein kinase receptor Ret (Homo sapiens) (UniProt P07949); assay: Inhibition of partial length human RET expressed in bacterial system at 1 uM; how it was run: as §2
[25] = target: Casein kinase I isoform delta (Homo sapiens) (UniProt P48730); assay: Inhibition of partial length human CSNK1D expressed in bacterial system at 1 uM; how it was run: as §1
Casein kinase I isoform delta (Homo sapiens), sequence (P48730 whole entry, looked up, the tested form may be a part, canonical isoform): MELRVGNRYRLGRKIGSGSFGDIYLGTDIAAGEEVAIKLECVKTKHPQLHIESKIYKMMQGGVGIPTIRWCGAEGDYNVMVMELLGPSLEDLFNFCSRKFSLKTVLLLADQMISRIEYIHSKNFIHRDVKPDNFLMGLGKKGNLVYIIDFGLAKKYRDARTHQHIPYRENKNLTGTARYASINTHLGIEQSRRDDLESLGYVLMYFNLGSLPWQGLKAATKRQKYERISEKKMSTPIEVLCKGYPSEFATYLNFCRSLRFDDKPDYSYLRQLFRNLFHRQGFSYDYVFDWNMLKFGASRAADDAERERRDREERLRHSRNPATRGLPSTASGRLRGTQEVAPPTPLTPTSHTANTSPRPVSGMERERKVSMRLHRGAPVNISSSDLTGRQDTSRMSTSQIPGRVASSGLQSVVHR

[26] = target: Non-receptor tyrosine-protein kinase TYK2 (Homo sapiens) (UniProt P29597); assay: Inhibition of partial length human TYK2 JH1catalytic domain expressed in mammalian system at 1 uM; how it was run: as §2
Non-receptor tyrosine-protein kinase TYK2 (Homo sapiens), sequence (P29597 whole entry, the tested form may be a part): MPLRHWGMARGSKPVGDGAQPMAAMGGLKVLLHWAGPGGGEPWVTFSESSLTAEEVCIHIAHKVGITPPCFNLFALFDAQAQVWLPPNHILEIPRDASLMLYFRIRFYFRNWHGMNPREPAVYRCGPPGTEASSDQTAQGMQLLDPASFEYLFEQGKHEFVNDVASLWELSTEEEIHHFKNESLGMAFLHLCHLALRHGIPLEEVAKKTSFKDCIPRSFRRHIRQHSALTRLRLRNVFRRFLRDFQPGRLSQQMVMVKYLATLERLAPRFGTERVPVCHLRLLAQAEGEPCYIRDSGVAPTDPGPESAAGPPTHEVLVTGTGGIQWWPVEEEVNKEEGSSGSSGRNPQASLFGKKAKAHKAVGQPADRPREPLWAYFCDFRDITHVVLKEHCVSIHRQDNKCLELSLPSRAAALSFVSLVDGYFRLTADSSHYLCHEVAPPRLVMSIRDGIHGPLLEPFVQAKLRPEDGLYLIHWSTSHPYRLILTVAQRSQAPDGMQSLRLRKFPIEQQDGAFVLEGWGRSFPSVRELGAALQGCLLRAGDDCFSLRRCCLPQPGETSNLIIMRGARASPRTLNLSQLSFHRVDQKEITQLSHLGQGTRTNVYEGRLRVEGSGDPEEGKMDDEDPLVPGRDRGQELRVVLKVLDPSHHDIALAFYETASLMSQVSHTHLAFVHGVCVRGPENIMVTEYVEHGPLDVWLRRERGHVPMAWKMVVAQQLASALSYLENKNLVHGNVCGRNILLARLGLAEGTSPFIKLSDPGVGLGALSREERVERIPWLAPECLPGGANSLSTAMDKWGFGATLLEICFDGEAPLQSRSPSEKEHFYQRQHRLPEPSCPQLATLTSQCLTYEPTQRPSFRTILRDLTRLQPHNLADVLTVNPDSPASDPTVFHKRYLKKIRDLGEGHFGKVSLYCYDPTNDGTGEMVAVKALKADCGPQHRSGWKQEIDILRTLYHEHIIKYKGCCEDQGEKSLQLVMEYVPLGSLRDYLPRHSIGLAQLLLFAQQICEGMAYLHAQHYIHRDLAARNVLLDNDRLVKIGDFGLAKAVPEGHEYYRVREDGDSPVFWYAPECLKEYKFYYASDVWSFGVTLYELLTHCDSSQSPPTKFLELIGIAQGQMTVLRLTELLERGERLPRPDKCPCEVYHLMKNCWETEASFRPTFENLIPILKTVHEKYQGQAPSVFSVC

SAOS-2 [27] = assay: Antiproliferative activity against human Saos2 cells assessed as change in phenotypic response up to 50 uM; format: functional, cell-based
[28] = target: Vascular endothelial growth factor receptor 2 (Homo sapiens) (UniProt P35968); assay: Inhibition of partial length human VEGFR2 expressed in mammalian system at 1 uM; how it was run: as §2
[29] = target: NUAK family SNF1-like kinase 2 (Homo sapiens) (UniProt Q9H093); assay: Inhibition of partial length human SNARK expressed in mammalian system at 1 uM; how it was run: as §2
NUAK family SNF1-like kinase 2 (Homo sapiens), sequence (Q9H093 whole entry): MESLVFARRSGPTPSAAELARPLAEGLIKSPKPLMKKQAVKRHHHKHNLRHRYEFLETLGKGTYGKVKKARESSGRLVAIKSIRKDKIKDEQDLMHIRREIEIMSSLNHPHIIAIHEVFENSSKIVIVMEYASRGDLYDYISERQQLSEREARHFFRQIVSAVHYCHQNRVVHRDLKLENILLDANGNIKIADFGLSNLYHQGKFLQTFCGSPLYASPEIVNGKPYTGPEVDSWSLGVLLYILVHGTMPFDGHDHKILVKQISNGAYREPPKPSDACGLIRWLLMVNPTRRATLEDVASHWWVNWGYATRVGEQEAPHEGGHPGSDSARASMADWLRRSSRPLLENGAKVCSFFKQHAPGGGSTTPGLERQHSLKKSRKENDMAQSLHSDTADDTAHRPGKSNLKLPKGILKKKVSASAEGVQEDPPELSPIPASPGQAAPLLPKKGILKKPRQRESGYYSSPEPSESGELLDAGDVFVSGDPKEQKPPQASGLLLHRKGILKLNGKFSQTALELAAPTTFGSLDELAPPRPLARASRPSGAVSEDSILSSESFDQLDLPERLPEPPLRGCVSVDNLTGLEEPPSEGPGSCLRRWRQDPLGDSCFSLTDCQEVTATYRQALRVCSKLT

[30] = target: Platelet-derived growth factor receptor alpha (Homo sapiens) (UniProt P16234); assay: Inhibition of partial length human PDGFRalpha expressed in mammalian system at 1 uM; how it was run: as §2
HMEC = assay: Cytotoxicity against human HMEC cells assessed as change in phenotypic response up to 50 uM; format: cell-based
[31] = target: Insulin receptor (Homo sapiens) (UniProt P06213); assay: Inhibition of partial length human INSR expressed in mammalian system at 1 uM; how it was run: as §1
[32] = target: Hepatocyte growth factor receptor (Homo sapiens) (UniProt P08581); assay: Inhibition of partial length human MET expressed in bacterial system at 1 uM; how it was run: as §2
[33] = target: Serine/threonine-protein kinase ULK2 (Homo sapiens) (UniProt Q8IYT8); assay: Inhibition of partial length human ULK2 expressed in mammalian system at 1 uM; how it was run: as §2
[34] = target: Serine/threonine-protein kinase STK11 (Homo sapiens) (UniProt Q15831); assay: Inhibition of partial length human LKB1 expressed in bacterial system at 1 uM; how it was run: as §1
[35] = target: MAP kinase-interacting serine/threonine-protein kinase 2 (Homo sapiens) (UniProt Q9HBH9); assay: Inhibition of partial length human MKNK2 expressed in mammalian system at 1 uM; how it was run: as §2
[36] = Cytotoxicity against human WI38 cells assessed as change in phenotypic response measured after prolonged treatment; format: cell-based; details: wi-38
[37] = target: Inhibitor of nuclear factor kappa-B kinase subunit alpha (Homo sapiens) (UniProt O15111); assay: Inhibition of partial length human IKKalpha expressed in mammalian system at 1 uM; how it was run: as §1

For `Cc1cnc(N)nc1OCC(C)(C)CO`, the inhibition [1] was “inactive”, the inhibition [2] was “inactive” and the inhibition [3] was “inactive”. For the same compound, the Activity (SAOS-2 [4]) was “inactive”, the Activity (SW480) was “inactive” and the inhibition [5] was “inactive”. The inhibition [6] was “inactive”, the Activity (MDA-MB-231) was “inactive” and the inhibition [7] was “inactive”. For the same compound, the efflux ratio [8] was 0.8, the inhibition [9] was “inactive” and the inhibition [10] was “inactive”. For the same compound, the inhibition [11] was “inactive”, the inhibition [12] was “inactive” and the inhibition [13] was “inactive”. For the same compound, the Papp [14] was 32 ×10⁻⁶ cm/s, the Activity (U2OS [15]) was “inactive” and the inhibition [16] was “inactive”. The Activity (MRC5) was “Non-toxic”, the inhibition [17] was “inactive” and the inhibition [18] was “inactive”. For the same compound, the inhibition [19] was “inactive”, the inhibition [20] was “inactive” and the inhibition [21] was “inactive”. The inhibition [22] was “inactive”, the Activity (U2OS [23]) was “inactive” and the inhibition [24] was “inactive”. For the same compound, the inhibition [25] was “inactive”, the inhibition [26] was “inactive” and the Activity (SAOS-2 [27]) was “inactive”. The inhibition [28] was “inactive”, the inhibition [29] was “inactive” and the inhibition [30] was “inactive”. The Activity (HMEC) was “Non-toxic”, the inhibition [31] was “inactive” and the inhibition [32] was “inactive”. The inhibition [33] was “inactive”, the inhibition [34] was “inactive” and the inhibition [35] was “inactive”. For the same compound, the Activity [36] was “Non-toxic” and the inhibition [37] was “inactive”.
